Experimental data reported in ChEMBL document CHEMBL2417468, “4β-[4'-(1-(Aryl)ureido)benzamide]podophyllotoxins as DNA topoisomerase I and IIα inhibitors and apoptosis inducing agents” (2013).
The source made the active and inactive calls. No cut-off for these calls is given here.

What was measured:
MCF7 = assay: Growth inhibition of human MCF7 cells after 48 hrs by sulforhodamine B assay; assay type: functional; conditions: MCF7, 48 h
HOP-62 = assay: Growth inhibition of human HOP62 cells after 48 hrs by sulforhodamine B assay; assay type: functional
[1] = (§1) Growth inhibition of human DWD cells after 48 hrs by sulforhodamine B assay; assay type: functional
A2780 = assay: Growth inhibition of human A2780 cells after 48 hrs by sulforhodamine B assay; assay type: functional
COLO 205 [2] = assay: Cytotoxicity against human COLO205 cells assessed as reduction in cellular ATP level at 2 uM after 24 hrs by bioluminescence assay; assay type: functional, cell-based
Method in brief: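 Colo-205 cells exposed 24 h at 2 µM, lysed in ice-cold RIPA, debris spun off at 4 °C; intracellular ATP in supernatant by luciferin-luciferase bioluminescence kit; three independent experiments, mean ± S.D., untreated control.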

COLO 205 [3] = assay: Cell cycle arrest in human COLO205 cells assessed as accumulation at G0/G1 phase at 2 uM after 24 hrs by propidium iodide staining-based FACS flow cytometric analysis (reference value: 65.23%); assay type: functional
MDA-MB-231 [4] = assay: Cytotoxicity against human MDA-MB-231 cells assessed as cell viability at 2 to 4 uM after 24 hrs by MTT assay; assay type: functional, cell-based
Method in brief: (§2)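 Colo-205 (RPMI, 10% FCS) and MDA-MB-231 (DMEM, 2 mM glutamax, 10% FCS, penicillin/streptomycin) seeded at 1 104 cells/well, 18 h preincubation; fresh medium with compound at 0.5, 1, 2 and 4 µM for 24 h at 37 °C; MTT 2 h, formazan solubilised, OD 570 nm; DMSO ≤0.25%, DMSO-only wells as untreated control.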

COLO 205 [5] = assay: Induction of apoptosis in human COLO205 cells assessed as caspase-3 activation at 2 uM after 24 hrs by ELISA; assay type: functional, cell-based
Method in brief: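 Colo-205 cells exposed 24 h at 2 µM; lysates in 2X reaction buffer with DTT plus caspase substrate, 1 h at 37 °C; fluorescence read at ex 400/em 505 nm; three independent experiments, mean ± S.D., versus untreated control.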

SiHa = assay: Growth inhibition of human SiHa cells after 48 hrs by sulforhodamine B assay; assay type: functional
COLO 205 [6] = assay: Cytotoxicity against human COLO205 cells assessed as cell viability at 2 to 4 uM after 24 hrs by MTT assay; assay type: functional, cell-based; method in brief: as §2
A549 = assay: Growth inhibition of human A549 cells after 48 hrs by sulforhodamine B assay; assay type: functional
KB = assay: Growth inhibition of human KB cells after 48 hrs by sulforhodamine B assay; assay type: functional
COLO 205 [7] = assay: Cytotoxicity against human COLO205 cells assessed as cell viability at <0.5 to 1 uM after 24 hrs by MTT assay; assay type: functional, cell-based; method in brief: as §2
[8] = (§3) Growth inhibition of human Gurav cells after 48 hrs by sulforhodamine B assay; assay type: functional
COLO 205 [9] = assay: Induction of apoptosis in human COLO205 cells assessed as caspase-3 activation at 2 uM after 24 hrs by Western blotting analysis; assay type: functional, cell-based
Method in brief: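 Colo-205 cells grown to 80% confluency, 2 µM final for 24 h; RIPA lysates with protease inhibitors, Bradford-quantified, 50 µg protein per lane on 12% SDS-PAGE, PVDF transfer, probed overnight at 4 °C for active caspase-3, β-actin as loading control, chemiluminescent detection.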

COLO 205 [10] = assay: Cytotoxicity against human COLO205 cells assessed as viable cells at 2 uM after 24 hrs by trypan blue exclusion assay; assay type: functional, cell-based
Method in brief: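 Colo-205 cells treated 24 h at 1, 2 and 4 µM, trypsinised, mixed with 0.4% trypan blue (10 µl per 100 µl cells), counted on haemocytometer; percentage dead cells calculated; triplicate samples.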

MDA-MB-231 [11] = assay: Cytotoxicity against human MDA-MB-231 cells assessed as cell viability at <0.5 to 1 uM after 24 hrs by MTT assay; assay type: functional, cell-based; method in brief: as §2
COLO 205 [12] = assay: Cell cycle arrest in human COLO205 cells assessed as accumulation at G2/M phase at 2 uM after 24 hrs by propidium iodide staining-based FACS flow cytometric analysis (reference value: 29.52%); assay type: functional
[13] = biological target: DNA topoisomerase 2-alpha (Homo sapiens) (UniProt P11388); assay: Inhibition of human topoisomerase 2alpha-mediated relaxation of supercoiled pBR322 DNA at 2 uM after 30 mins by agarose gel electrophoresis
Sequence of DNA topoisomerase 2-alpha (Homo sapiens) (P11388 whole entry): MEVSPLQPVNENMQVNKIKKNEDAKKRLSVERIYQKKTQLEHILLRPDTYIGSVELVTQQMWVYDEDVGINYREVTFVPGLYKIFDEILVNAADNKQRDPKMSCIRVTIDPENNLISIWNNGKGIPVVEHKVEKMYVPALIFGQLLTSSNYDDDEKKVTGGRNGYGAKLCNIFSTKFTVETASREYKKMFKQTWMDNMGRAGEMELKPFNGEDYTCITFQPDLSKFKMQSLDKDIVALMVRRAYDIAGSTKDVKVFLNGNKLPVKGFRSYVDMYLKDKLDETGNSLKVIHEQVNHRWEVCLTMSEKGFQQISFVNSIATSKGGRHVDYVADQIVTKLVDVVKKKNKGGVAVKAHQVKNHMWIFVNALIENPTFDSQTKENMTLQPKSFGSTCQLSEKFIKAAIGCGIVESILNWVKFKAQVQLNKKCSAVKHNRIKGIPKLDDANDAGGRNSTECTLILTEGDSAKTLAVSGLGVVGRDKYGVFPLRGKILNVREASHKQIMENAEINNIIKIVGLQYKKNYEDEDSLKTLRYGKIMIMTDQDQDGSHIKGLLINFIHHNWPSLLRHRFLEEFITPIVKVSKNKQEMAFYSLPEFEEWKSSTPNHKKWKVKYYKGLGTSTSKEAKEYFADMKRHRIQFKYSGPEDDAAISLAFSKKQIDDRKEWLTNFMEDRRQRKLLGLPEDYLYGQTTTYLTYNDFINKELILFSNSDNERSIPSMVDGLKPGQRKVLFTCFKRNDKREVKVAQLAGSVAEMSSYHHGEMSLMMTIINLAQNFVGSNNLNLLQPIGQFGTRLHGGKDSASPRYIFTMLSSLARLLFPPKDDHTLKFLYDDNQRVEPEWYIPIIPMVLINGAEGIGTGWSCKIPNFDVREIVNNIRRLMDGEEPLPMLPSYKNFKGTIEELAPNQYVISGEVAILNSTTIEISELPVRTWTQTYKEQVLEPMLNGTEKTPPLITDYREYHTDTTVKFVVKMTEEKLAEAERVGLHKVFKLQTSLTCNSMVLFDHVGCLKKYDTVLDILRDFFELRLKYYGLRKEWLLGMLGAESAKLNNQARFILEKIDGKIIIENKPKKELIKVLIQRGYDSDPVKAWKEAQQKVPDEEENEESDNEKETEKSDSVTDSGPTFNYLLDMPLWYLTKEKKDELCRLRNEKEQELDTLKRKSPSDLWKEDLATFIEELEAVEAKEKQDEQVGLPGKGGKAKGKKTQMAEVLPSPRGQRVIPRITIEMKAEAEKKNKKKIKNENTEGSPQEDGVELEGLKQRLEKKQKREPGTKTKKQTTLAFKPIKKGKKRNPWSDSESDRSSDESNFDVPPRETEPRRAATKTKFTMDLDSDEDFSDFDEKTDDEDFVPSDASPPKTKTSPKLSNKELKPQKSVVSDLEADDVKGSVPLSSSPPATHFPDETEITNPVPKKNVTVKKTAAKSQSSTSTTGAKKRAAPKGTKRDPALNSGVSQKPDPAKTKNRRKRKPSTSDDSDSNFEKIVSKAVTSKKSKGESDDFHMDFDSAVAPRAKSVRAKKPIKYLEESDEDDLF
Method in brief: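 Purified human topoisomerase IIα (4 units) with 200 ng supercoiled pBR322 and compound at 2 µM, 30 min at 30 °C in 10 mM Tris-HCl pH 7.9, 50 mM NaCl, 5 mM MgCl2, 1 mM EDTA, 1 mM ATP, 15 µg/mL BSA; EDTA-stopped; 1% agarose gel in TAE, ethidium bromide, UV visualisation.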

COLO 205 [14] = assay: Cell cycle arrest in human COLO205 cells assessed as accumulation at S phase at 2 uM after 24 hrs by propidium iodide staining-based FACS flow cytometric analysis (reference value: 4.21%); assay type: functional
COLO 205 [15] = assay: Growth inhibition of human COLO205 cells after 48 hrs by sulforhodamine B assay; assay type: functional
ZR-75-1 = assay: Growth inhibition of human ZR-75-1 cells after 48 hrs by sulforhodamine B assay; assay type: functional
COLO 205 [16] = assay: Induction of apoptosis in human COLO205 cells assessed as blebbing at 2 to 4 uM after 24 hrs by Hoechst staining-based confocal microscopic analysis; assay type: functional, cell-based
Method in brief: (§4)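 Colo-205 cells on coverslips treated 24 h at 2 and 4 µM, 4% paraformaldehyde fixed 15 min, RNase-treated 30 min at 37 °C, Hoechst-stained; nuclear morphology (fragmentation, blebbing) by confocal microscopy versus untreated cells.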

COLO 205 [17] = assay: Induction of apoptosis in human COLO205 cells assessed as DNA fragmentation at 2 to 4 uM after 24 hrs by Hoechst staining-based confocal microscopic analysis; assay type: functional, cell-based; method in brief: as §4
DWD = assay: as §1; assay type: functional
Gurav = assay: as §3; assay type: functional

SMILES | GI50 (MCF7) [nM] | GI50 (HOP-62; HOP-62, 48 h) [nM] | GI50 [1] [nM] | GI50 (A2780; A2780, 48 h) [nM] | Activity (COLO 205 [2]) | Activity (COLO 205 [3]) [%] | Activity (MDA-MB-231 [4]) | Activity (COLO 205 [5]) | GI50 (SiHa) | Activity (COLO 205 [6]) | GI50 (A549; A549, 48 h) [nM] | GI50 (KB) | Activity (COLO 205 [7]) | GI50 [8] [nM] | Activity (COLO 205 [9]) | Activity (COLO 205 [10]) | Activity (MDA-MB-231 [11]) | Activity (COLO 205 [12]) [%] | GI50 (COLO 205 [15]; COLO 205, 48 h) [nM] | GI50 (ZR-75-1; ZR-75-1, 48 h) [nM] | also measured
COc1cc([C@@H]2c3cc4c(cc3[C@@H](NC(=O)c3ccc(NC(=O)NCCBr)cc3)[C@H]3COC(=O)[C@H]23)OCO4)cc(OC)c1OC | 140 | 100 | 170 | 140 | Active | 74.1 | Active | Active | 210 nM | Active | 100 | inactive | inactive | 1850 | Active | Active | inactive | 19.94 | 10 | 160 | Inhibition of relaxation (qualitative call) [13]: Active; Percent of cells in S phase (COLO 205 [14]): 5.96%
COc1cc([C@@H]2c3cc4c(cc3[C@@H](O[C@@H]3O[C@@H]5CO[C@@H](C)O[C@H]5[C@H](O)[C@H]3O)[C@H]3COC(=O)[C@H]23)OCO4)cc(OC)c1O [ETOPOSIDE] | – | 800 | 620 | – | Active | 42.68 | Active | Active | 3110 nM | Active | 3080 | 310 nM | inactive | 510 | Active | Active | inactive | 49.63 | 130 | 200 | Activity (COLO 205 [16]): Active; Activity (COLO 205 [17]): Active; Percent of cells in S phase (COLO 205 [14]): 7.36%
COc1cc([C@@H]2c3cc4c(cc3[C@@H](NC(=O)c3ccc(NC(=O)NCCCl)cc3)[C@H]3COC(=O)[C@H]23)OCO4)cc(OC)c1OC | 100 | 120 | 1600 | 1300 | Active | 76.22 | Active | Active | inactive | Active | 1120 | 210 nM | inactive | 100 | Active | Active | inactive | 18.15 | 10 | 2900 | Inhibition of relaxation (qualitative call) [13]: Active; Percent of cells in S phase (COLO 205 [14]): 5.62%
COc1cc([C@@H]2c3cc4c(cc3[C@@H](NC(=O)c3ccc(NC(=O)Nc5c(Cl)cccc5Cl)cc3)[C@H]3COC(=O)[C@H]23)OCO4)cc(OC)c1OC | 150 | – | – | – | – | – | – | – | inactive | – | – | 2800 nM | – | – | – | – | – | – | – | – | GI50 (HOP-62): inactive; GI50 (DWD): inactive; GI50 (A2780): inactive; GI50 (A549): inactive; GI50 (Gurav): inactive; GI50 (COLO 205 [15]): inactive; GI50 (ZR-75-1): inactive
COc1cc([C@@H]2c3cc4c(cc3[C@@H](NC(=O)c3ccc(NC(=O)Nc5cccc6ccccc56)cc3)[C@H]3COC(=O)[C@H]23)OCO4)cc(OC)c1OC | 110 | – | – | 2220 | – | – | – | – | 2300 nM | – | 2010 | inactive | – | 2900 | – | – | – | – | 2230 | 2000 | GI50 (HOP-62): inactive; GI50 (DWD): inactive
COc1ccc(NC(=O)Nc2ccc(C(=O)N[C@@H]3c4cc5c(cc4[C@@H](c4cc(OC)c(OC)c(OC)c4)[C@H]4C(=O)OC[C@@H]43)OCO5)cc2)cc1 | 1100 | 120 | 1700 | 1350 | Active | 76.61 | Active | Active | inactive | Active | 1500 | 2310 nM | inactive | 240 | Active | Active | inactive | 17.88 | 20 | 180 | Inhibition of relaxation (qualitative call) [13]: Active; Percent of cells in S phase (COLO 205 [14]): 5.09%
COc1cc([C@@H]2c3cc4c(cc3[C@@H](NC(=O)c3ccc(NC(=O)Nc5cc(C(F)(F)F)cc(C(F)(F)F)c5)cc3)[C@H]3COC(=O)[C@H]23)OCO4)cc(OC)c1OC | 2700 | – | – | 2300 | – | – | – | – | inactive | – | 2980 | 2600 nM | – | – | – | – | – | – | – | 2220 | GI50 (HOP-62): inactive; GI50 (DWD): inactive; GI50 (Gurav): inactive; GI50 (COLO 205 [15]): inactive
